Measurements from different studies.
Target: Homeodomain-interacting protein kinase 3 (HIPK3, Homo sapiens, UniProt Q9H422)
Observed: enzyme activity
Mode: inhibitor

SMILES	assay	setting	remaining activity [%]
O=C(Nc1cnn(-c2csc(C(=O)NC3COC3)c2)c1)Nc1ccccc1Cl		5 µM	97.6
FC(F)c1nc2ccccc2n1-c1nc(N2CCOCC2)nc(N2CCOCC2)n1		10 µM	98
CC(C)(O)[C@H]1CC[C@H](Nc2ccc3ncc(-c4cccc(C(F)(F)F)c4)n3n2)CC1		1 µM	78.4
Cc1sc(C(=O)NC2COC2)cc1-n1cc(NC(=O)Nc2c(F)cccc2Cl)cn1		10 µM	88.5
COc1cc(Cl)c(C(=O)N[C@@H](CN[C@H]2CC[C@@H](N)CC2)Cc2ccc(C#N)cc2)cc1-c1ccc(CN[C@H](C)c2ccc(C)cc2)o1		1 µM	96
Cc1cnc(NC2CCOCC2)nc1-n1cnc(C(=O)NC(CN)c2cc(F)cc(Cl)c2)c1 (stereo not shown)	radiometric	1 µM	94
CC(C)(C)c1nc(-c2cccc(NS(=O)(=O)c3c(F)cccc3F)c2F)c(-c2ccnc(N)n2)s1	radiometric	1 µM	99
O=C(O)c1ccc2c(c1)nc(Nc1ccc(F)c(Cl)c1)c1ccncc12	radiometric	1 µM	5
CCN(CC)c1ccc(C2=NNC(=O)CC2C)cc1[N+](=O)[O-] (stereo not shown)		10 µM	40
O=C(O)c1ccc2c(c1)nc(Nc1ccc(F)c(Cl)c1)c1ncncc12	radiometric	1 µM	12
Cc1ccc(C(=O)Nc2ccc(CN3CCN(C)CC3)c(C(F)(F)F)c2)cc1C#Cc1cnc2cccnn12		23.5 nM	93
O=C(O)c1ccc2c(c1)nc(NCCc1ccccc1)c1ccncc12	radiometric	1 µM	8
CC(C)(C)c1nc2c(s1)c1nc(N)ncc1c1ccc(NS(=O)(=O)c3c(F)cccc3F)c(F)c12	radiometric	1 µM	96
O=C(O)c1ccc2c(c1)nc(Nc1ccc3ccccc3c1)c1ccncc12	radiometric	1 µM	7
CCCOc1ccc(OC)c(F)c1C(=O)c1ccc(C(=O)N[C@@H]2CNC[C@H]2NC(=O)c2ccc3[nH]ncc3c2)cc1		10 µM	97
O=C(O)c1ccc2c(c1)nc(NCCc1cccc(Cl)c1)c1ncncc12	radiometric	1 µM	38
COc1cc(Nc2cnc(C#N)c(O[C@H](C)CN(C)C)n2)ncc1-c1cnn(C)c1	radiometric	1 µM	96
Oc1cccc(-c2nc(N3CCOCC3)c3oc4ncccc4c3n2)c1		10 µM	82
O=C(O)c1ccc2c(c1)nc(NCc1ccccc1)c1ncncc12	radiometric	1 µM	52
